Assay results taken from ChEMBL document CHEMBL1138040, “Activation of murine RNase L by isopolar 2'-phosphonate analogues of 2',5' oligoadenylates” (J Med Chem, 2006).

Assays:
[1] = target: T1, 2-5A-dependent ribonuclease (Mus musculus) (UniProt Q05921); assay: Displacement of pA4[32P]pCp from mouse spleen RNase L at 1 uM; type: tissue-based
T1 sequence (whole entry): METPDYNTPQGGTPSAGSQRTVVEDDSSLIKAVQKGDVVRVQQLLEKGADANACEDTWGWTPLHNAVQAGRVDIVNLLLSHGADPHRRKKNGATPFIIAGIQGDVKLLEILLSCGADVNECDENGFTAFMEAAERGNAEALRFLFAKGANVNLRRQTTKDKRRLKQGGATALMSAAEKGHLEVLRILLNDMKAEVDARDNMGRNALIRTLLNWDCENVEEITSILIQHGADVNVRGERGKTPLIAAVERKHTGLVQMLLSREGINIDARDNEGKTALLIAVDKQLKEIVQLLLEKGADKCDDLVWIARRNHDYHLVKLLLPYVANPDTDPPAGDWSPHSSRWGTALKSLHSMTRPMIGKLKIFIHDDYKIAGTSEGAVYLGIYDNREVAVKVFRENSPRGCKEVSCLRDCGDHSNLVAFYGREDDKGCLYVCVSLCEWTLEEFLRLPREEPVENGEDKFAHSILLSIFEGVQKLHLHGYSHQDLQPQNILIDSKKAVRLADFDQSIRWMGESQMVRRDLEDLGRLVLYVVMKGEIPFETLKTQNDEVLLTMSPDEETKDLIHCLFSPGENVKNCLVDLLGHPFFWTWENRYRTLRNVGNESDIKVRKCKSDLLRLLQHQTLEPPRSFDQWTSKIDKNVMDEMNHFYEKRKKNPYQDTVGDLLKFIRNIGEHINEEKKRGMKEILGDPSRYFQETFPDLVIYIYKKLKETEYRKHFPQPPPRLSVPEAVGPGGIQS
In short: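 Competitive radiobinding using 20 µL male BALB/c mouse spleen 126 000g supernatant; oligoadenylate at 1 µM final with about 0.4 nM pA4-[32P]pCp in 25 µL. Held 60 min at 4 °C, filtered through nitrocellulose, washed with Tris pH 7.6/KCl/MgCl2/glycerol, bound radioactivity counted by scintillation. Triplicates; percent binding relative to natural pA4.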

[2] = target: T2, 2-5A-dependent ribonuclease (Mus musculus, UniProt Q05921); assay: Binding to mouse RNase L assessed as displacement of pA4-[32P]pCp
T2 sequence (Q05921 whole entry): T1 sequence (whole entry)

Mus musculus = species: Mus musculus; assay: Stability in mouse spleen assessed as ability to resist degradation by nuclease; type: ADME
In short: (§1)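 Oligoadenylate (2.5 nmol) mixed with 9 µL soluble mouse spleen 126 000g supernatant, kept at 4 °C. Sampled periodically: diluted with aqueous 0.1% TFA, spun 14 000g 10 min, run on C18 RP-HPLC (acetonitrile gradient in 0.1% TFA, 260 nm). Intact and degradation peaks integrated to follow degradation over time.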

[3] = Half life in mouse spleen at 4 degreeC; type: ADME; in short: as §1

SMILES | Activity [1] [%] | also measured
Nc1ncnc2c1ncn2[C@@H]1O[C@H](COP(=O)(O)O[C@H]2[C@H](O)[C@@H](COP(=O)(O)O[C@@H]3[C@H](O)[C@@H](COP(=O)(O)O)O[C@H]3n3cnc4c(N)ncnc43)O[C@H]2n2cnc3c(N)ncnc32)[C@@H](O)[C@H]1OP(=O)(O)O | 33 | 
Nc1ncnc2c1ncn2[C@@H]1O[C@H](COP(=O)(O)O[C@H]2[C@H](O)[C@@H](COP(=O)(O)O[C@H]3[C@H](O)[C@@H](COP(=O)(O)O[C@@H]4[C@H](O)[C@@H](COP(=O)(O)O)O[C@H]4n4cnc5c(N)ncnc54)O[C@H]3n3cnc4c(N)ncnc43)O[C@H]2n2cnc3c(N)ncnc32)[C@@H](O)[C@H]1OP(=O)(O)O | 33 | 
Nc1ncnc2c1ncn2[C@@H]1O[C@H](COP(=O)(O)O[C@H]2[C@H](O)[C@@H](COP(=O)(O)O[C@@H]3[C@H](O)[C@@H](COP(=O)(O)O[C@H]4[C@H](O)[C@@H](COP(=O)(O)O)O[C@H]4n4cnc5c(N)ncnc54)O[C@H]3n3cnc4c(N)ncnc43)O[C@H]2n2cnc3c(N)ncnc32)[C@@H](O)[C@H]1OP(=O)(O)O | 51 | 
Nc1ncnc2c1ncn2[C@@H]1O[C@H](COP(=O)(O)O[C@@H]2[C@H](O)[C@@H](COP(=O)(O)O[C@H]3[C@H](O)[C@@H](COP(=O)(O)O[C@@H]4[C@H](O)[C@@H](COP(=O)(O)O)O[C@H]4n4cnc5c(N)ncnc54)O[C@H]3n3cnc4c(N)ncnc43)O[C@H]2n2cnc3c(N)ncnc32)[C@@H](O)[C@H]1OP(=O)(O)O | 37 | 
Nc1ncnc2c1ncn2[C@@H]1O[C@H](COP(=O)(O)O[C@@H]2[C@H](O)[C@@H](COP(=O)(O)O[C@H]3[C@H](O)[C@@H](COP(=O)(O)O[C@H]4[C@H](O)[C@@H](COP(=O)(O)O)O[C@H]4n4cnc5c(N)ncnc54)O[C@H]3n3cnc4c(N)ncnc43)O[C@H]2n2cnc3c(N)ncnc32)[C@@H](O)[C@H]1OP(=O)(O)O | 24 | 
Nc1ncnc2c1ncn2[C@@H]1O[C@H](COP(=O)(O)O)[C@H](O)[C@H]1OP(=O)(O)OC[C@H]1O[C@@H](n2cnc3c(N)ncnc32)[C@H](OP(=O)(O)OC[C@H]2O[C@@H](n3cnc4c(N)ncnc43)[C@H](OP(=O)(O)OC[C@H]3O[C@@H](n4cnc5c(N)ncnc54)[C@H](OP(=O)(O)O)[C@@H]3O)[C@@H]2O)[C@@H]1O | 86 | 
Nc1ncnc2c1ncn2[C@@H]1O[C@H](COP(=O)(O)O[C@@H]2[C@H](O)[C@@H](COP(=O)(O)O[C@H]3[C@H](O)[C@@H](COP(=O)(O)O)O[C@H]3n3cnc4c(N)ncnc43)O[C@H]2n2cnc3c(N)ncnc32)[C@@H](O)[C@H]1OP(=O)(O)O | 49 | 
Nc1ncnc2c1ncn2[C@@H]1O[C@H](COP(=O)(O)O)[C@H](O)[C@H]1OP(=O)(O)OC[C@H]1O[C@@H](n2cnc3c(N)ncnc32)[C@H](OP(=O)(O)OC[C@H]2O[C@@H](n3cnc4c(N)ncnc43)[C@H](OP(=O)(O)O)[C@@H]2O)[C@H]1O | 45 | 
Nc1ncnc2c1ncn2[C@@H]1O[C@H](COP(=O)(O)O)[C@H](O)[C@H]1OP(=O)(O)OC[C@H]1O[C@@H](n2cnc3c(N)ncnc32)[C@H](OP(=O)(O)OC[C@H]2O[C@@H](n3cnc4c(N)ncnc43)[C@H](OP(=O)(O)OC[C@H]3O[C@@H](n4cnc5c(N)ncnc54)[C@H](OP(=O)(O)O)[C@@H]3O)[C@H]2O)[C@H]1O | 43 | 
Nc1ncnc2c1ncn2[C@@H]1O[C@H](COP(=O)(O)O[C@@H]2[C@H](O)[C@@H](COP(=O)(O)O)O[C@H]2n2cnc3c(N)ncnc32)[C@H](O)[C@H]1OP(=O)(O)OC[C@H]1O[C@@H](n2cnc3c(N)ncnc32)[C@H](OP(=O)(O)OC[C@H]2O[C@@H](n3cnc4c(N)ncnc43)[C@H](OP(=O)(O)O)[C@@H]2O)[C@@H]1O | 67 | 
Nc1ncnc2c1ncn2[C@@H]1O[C@H](COP(=O)(O)O[C@@H]2[C@@H](O)[C@@H](COP(=O)(O)O[C@@H]3[C@H](O)[C@@H](COP(=O)(O)O)O[C@H]3n3cnc4c(N)ncnc43)O[C@H]2n2cnc3c(N)ncnc32)[C@H](O)[C@H]1OP(=O)(O)OC[C@H]1O[C@@H](n2cnc3c(N)ncnc32)[C@H](OP(=O)(O)O)[C@@H]1O | 88 | EC50 [2]: 393 nM
Nc1ncnc2c1ncn2[C@@H]1O[C@H](COP(=O)(O)O[C@H]2[C@H](O)[C@@H](COP(=O)(O)O[C@H]3[C@H](O)[C@@H](COP(=O)(O)O[C@H]4[C@H](O)[C@@H](COP(=O)(O)O)O[C@H]4n4cnc5c(N)ncnc54)O[C@H]3n3cnc4c(N)ncnc43)O[C@H]2n2cnc3c(N)ncnc32)[C@@H](O)[C@H]1OP(=O)(O)O | 0 | 
Nc1ncnc2c1ncn2[C@@H]1O[C@H](COP(=O)(O)O)[C@H](O)[C@H]1OP(=O)(O)OC[C@H]1O[C@@H](n2cnc3c(N)ncnc32)[C@H](OP(=O)(O)OC[C@H]2O[C@@H](n3cnc4c(N)ncnc43)[C@H](OP(=O)(O)OC[C@H]3O[C@@H](n4cnc5c(N)ncnc54)[C@H](OP(=O)(O)O)[C@@H]3O)[C@@H]2O)[C@H]1O | 51 | 
Nc1ncnc2c1ncn2[C@@H]1O[C@H](COP(=O)(O)O)[C@H](O)[C@H]1OP(=O)(O)OC[C@H]1O[C@@H](n2cnc3c(N)ncnc32)[C@H](OP(=O)(O)OC[C@H]2O[C@@H](n3cnc4c(N)ncnc43)[C@H](OP(=O)(O)O)[C@@H]2O)[C@@H]1O | 64 | 
Nc1ncnc2c1ncn2[C@@H]1O[C@H](COP(=O)(O)O[C@@H]2[C@H](O)[C@@H](COP(=O)(O)O)O[C@H]2n2cnc3c(N)ncnc32)[C@H](O)[C@H]1OP(=O)(O)OC[C@H]1O[C@@H](n2cnc3c(N)ncnc32)[C@H](OP(=O)(O)O)[C@@H]1O | 41 | 
Nc1ncnc2c1ncn2[C@@H]1O[C@H](COP(=O)(O)O[C@@H]2[C@H](O)[C@@H](COP(=O)(O)O[C@@H]3[C@H](O)[C@@H](COP(=O)(O)O)O[C@H]3n3cnc4c(N)ncnc43)O[C@H]2n2cnc3c(N)ncnc32)[C@@H](O)[C@H]1OP(=O)(O)O | 39 | 
Nc1ncnc2c1ncn2[C@@H]1O[C@H](COP(=O)(O)O)[C@H](O)[C@H]1OP(=O)(O)OC[C@H]1O[C@@H](n2cnc3c(N)ncnc32)[C@H](OP(=O)(O)OC[C@H]2O[C@@H](n3cnc4c(N)ncnc43)[C@H](OP(=O)(O)OC[C@H]3O[C@@H](n4cnc5c(N)ncnc54)[C@H](OP(=O)(O)O)[C@@H]3O)[C@H]2O)[C@@H]1O | 93 | Stability (Mus musculus): Stable; EC50 [2]: 323 nM
Nc1ncnc2c1ncn2[C@@H]1O[C@H](COP(=O)(O)O[C@@H]2[C@H](O)[C@@H](COP(=O)(O)O[C@@H]3[C@H](O)[C@@H](COP(=O)(O)O[C@H]4[C@H](O)[C@@H](COP(=O)(O)O)O[C@H]4n4cnc5c(N)ncnc54)O[C@H]3n3cnc4c(N)ncnc43)O[C@H]2n2cnc3c(N)ncnc32)[C@@H](O)[C@H]1OP(=O)(O)O | 40 | 
Nc1ncnc2c1ncn2[C@@H]1O[C@H](COP(=O)(O)O[C@H]2[C@H](O)[C@@H](COP(=O)(O)O[C@H]3[C@H](O)[C@@H](COP(=O)(O)O)O[C@H]3n3cnc4c(N)ncnc43)O[C@H]2n2cnc3c(N)ncnc32)[C@@H](O)[C@H]1OP(=O)(O)O | 0 | 
Nc1ncnc2c1ncn2[C@@H]1O[C@H](COP(=O)(O)O[C@@H]2[C@H](O)[C@@H](COP(=O)(O)O[C@@H]3[C@H](O)[C@@H](COP(=O)(O)O[C@@H]4[C@H](O)[C@@H](COP(=O)(O)O)O[C@H]4n4cnc5c(N)ncnc54)O[C@H]3n3cnc4c(N)ncnc43)O[C@H]2n2cnc3c(N)ncnc32)[C@@H](O)[C@H]1OP(=O)(O)O | 100 | half-life [3]: 10 h; EC50 [2]: 0.9 nM
